≈ marks a conversion by molar mass, not a printed value. Blank lines part the entries; values can stand above or below the compound they belong to.
What was measured:
Helicobacter pylori [1] = assay: Minimum inhibitory concentration required to inhibit macroscopic colonial growth of Helicobacter pylori ranges from (6.25-12.5); assay type: functional
Method in brief: (§1)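 Agar dilution against 10 H. pylori strains (8001, 8003, 8004, 8007, 8008, 8009, 8011, 9005, FP1530, FP1532). Strains precultured 3 days at 37 °C on Brucella agar with 3% horse serum and 2% starch, then adjusted to McFarland No. 1. A 10²-fold dilution was spotted onto Brucella agar with 7% lysed horse blood and 2-fold drug dilutions. Plates incubated 3 days at 37 °C under 10% CO2. MIC is the lowest concentration preventing visible colonies; mean and range span the 10 strains.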

Cavia porcellus [2] = species on record: Cavia porcellus; assay: Inhibition of histamine-stimulated chronotropic response in isolated guinea pig right atrium at 1*10e-6 g/mL; assay type: functional, Cardiac atrium
Method in brief: (§2)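 Guinea pig atrial strip in Thyrode solution at 30 °C, gassed with 95% O2-5% CO2, initial tension 0.3-0.6 g. Beating rate recorded. Histamine hydrochloride 1 × 10⁻⁶ g/mL was given first. After washout, test compound at 1 × 10⁻⁶ g/mL was added 30 min later. Percent inhibition compares histamine-induced rate increases before and 30 min after compound.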

Rattus norvegicus [3] = assay: Inhibition of histamine-stimulated gastric acid secretion in lumen-perfused stomach of anesthetized rats after 1 mg/kg iv administration; assay type: functional
Method in brief: (§3)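 Male Sprague-Dawley rats, about 250 g, fasted 24 h and anesthetized with urethane 1.25 g/kg ip. Stomach lumen perfused with saline, perfusate titrated with 25 mM NaOH. Acid secretion was driven by iv histamine infusion at 3 mg/kg/h. At plateau, compound 1 mg/kg iv. Read-out is maximal inhibition of acid output, n = 2.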

Helicobacter pylori [4] = assay: Minimum inhibitory concentration required to inhibit macroscopic colonial growth of Helicobacter pylori; ranges from (0.39-6.25); assay type: functional; method in brief: as §1
Helicobacter pylori [5] = assay: microbe, parasite or virus in culture
Helicobacter pylori [6] = assay: Minimum inhibitory concentration required to inhibit macroscopic colonial growth of Helicobacter pylori; ranges from (6.25-25); assay type: functional; method in brief: as §1
Helicobacter pylori [7] = assay: Minimum inhibitory concentration required to inhibit macroscopic colonial growth of Helicobacter pylori; ranges from(1.56-25); assay type: functional; method in brief: as §1
Helicobacter pylori [8] = assay: Minimum inhibitory concentration required to inhibit macroscopic colonial growth of Helicobacter pylori; ranges from (0.05-0.2); assay type: functional; method in brief: as §1
Helicobacter pylori [9] = assay: Minimum inhibitory concentration required to inhibit macroscopic colonial growth of Helicobacter pylori; ranges from (3.13-[…]); assay type: functional; method in brief: as §1
Helicobacter pylori [10] = assay: Minimum inhibitory concentration required to inhibit macroscopic colonial growth of Helicobacter pylori; assay type: functional; method in brief: as §1
Helicobacter pylori [11] = assay: Minimum inhibitory concentration required to inhibit macroscopic colonial growth of Helicobacter pylori; ranges from (0.00625-0.1); assay type: functional; method in brief: as §1
Helicobacter pylori [12] = assay: Minimum inhibitory concentration required to inhibit macroscopic colonial growth of Helicobacter pylori; ranges from (0.78-1.56); assay type: functional; method in brief: as §1
Helicobacter pylori [13] = assay: Minimum inhibitory concentration required to inhibit macroscopic colonial growth of Helicobacter pylori; ranges from (0.2-3.13); assay type: functional; method in brief: as §1
Helicobacter pylori [14] = assay: Minimum inhibitory concentration required to inhibit macroscopic colonial growth of Helicobacter pylori; ranges from (0.2-0.78); assay type: functional; method in brief: as §1
Cavia porcellus [15] = species on record: Cavia porcellus; assay: Inhibition of histamine-stimulated chronotropic response in isolated guinea pig right atrium at 1*10e-4 g/mL; assay type: functional, Cardiac atrium
Helicobacter pylori [16] = assay: Minimum inhibitory concentration required to inhibit macroscopic colonial growth of Helicobacter pylori;ranges from (0.003-0.025); assay type: functional; method in brief: as §1
Helicobacter pylori [17] = assay: Minimum inhibitory concentration required to inhibit macroscopic colonial growth of Helicobacter pylori; ranges from (3.13-6.25); assay type: functional; method in brief: as §1
Helicobacter pylori [18] = assay: Minimum inhibitory concentration required to inhibit macroscopic colonial growth of Helicobacter pylori; ranges from (3.13-12.5); assay type: functional; method in brief: as §1
Helicobacter pylori [19] = assay: Minimum inhibitory concentration required to inhibit macroscopic colonial growth of Helicobacter pylori; ranges from (0.025-0.39); assay type: functional; method in brief: as §1
Helicobacter pylori [20] = assay: Minimum inhibitory concentration required to inhibit macroscopic colonial growth of Helicobacter pylori; ranges from (0.1-0.78); assay type: functional; method in brief: as §1
Cavia porcellus [21] = species on record: Cavia porcellus; assay: Inhibition of histamine-stimulated chronotropic response in isolated guinea pig right atrium; assay type: functional, Cardiac atrium; method in brief: as §2
Rattus norvegicus [22] = assay: Inhibition of histamine-stimulated gastric acid secretion in lumen-perfused stomach of anesthetized rats; assay type: functional; method in brief: as §3
Helicobacter pylori [23] = assay: Minimum inhibitory concentration required to inhibit macroscopic colonial growth of Helicobacter pylori; ranges from (0.2-1.56); assay type: functional; method in brief: as §1
Helicobacter pylori [24] = assay: Minimum inhibitory concentration required to inhibit macroscopic colonial growth of Helicobacter pylori; ranges from (0.0125-0.1); assay type: functional; method in brief: as §1
Helicobacter pylori [25] = assay: Minimum inhibitory concentration required to inhibit macroscopic colonial growth of Helicobacter pylori; ranges from ([…]-6.25); assay type: functional; method in brief: as §1
Helicobacter pylori [26] = assay: Minimum inhibitory concentration required to inhibit macroscopic colonial growth of Helicobacter pylori; ranges from (1.56-12.5); assay type: functional; method in brief: as §1
Helicobacter pylori [27] = assay: Minimum inhibitory concentration required to inhibit macroscopic colonial growth of Helicobacter pylori; ranges from (0.78-6.25); assay type: functional; method in brief: as §1
Helicobacter pylori [28] = assay: Minimum inhibitory concentration required to inhibit macroscopic colonial growth of Helicobacter pylori;ranges from (0.10-0.78); assay type: functional; method in brief: as §1
Helicobacter pylori [29] = assay: Minimum inhibitory concentration required to inhibit macroscopic colonial growth of Helicobacter pylori; ranges from (0.025-0.1); assay type: functional; method in brief: as §1

Compound: CN/C(=N\CCSCc1nc[nH]c1C)NC#N [CIMETIDINE]
- Inhibition (Cavia porcellus [2]): 43%
- inhibition in vivo at 1 mg/kg (Rattus norvegicus [3]): 53%
- MIC (Helicobacter pylori [5]): 1130 µg/mL (≈ 4480 µM)

Compound: Cc1ncc([N+](=O)[O-])n1CCO [METRONIDAZOLE]
- MIC (Helicobacter pylori [7]): 5.4 µg/mL (≈ 31.6 µM)

Compound: CC(=O)NCc1cccc(-c2csc(N/C(N)=N/CCC(C)C)n2)n1
- MIC (Helicobacter pylori [8]): 0.1 µg/mL (≈ 0.277 µM)
- Inhibition (Cavia porcellus [2]): 80%
- inhibition in vivo at 1 mg/kg (Rattus norvegicus [3]): 86%

Compound: CC[C@H]1OC(=O)[C@H](C)[C@@H](O[C@H]2C[C@@](C)(OC)[C@@H](O)[C@H](C)O2)[C@H](C)[C@@H](O[C@@H]2O[C@H](C)C[C@H](N(C)C)[C@H]2O)[C@](C)(OC)C[C@@H](C)C(=O)[C@H](C)[C@@H](O)[C@]1(C)O [CLARITHROMYCIN]
- MIC (Helicobacter pylori [10]): 0.057 µg/mL (≈ 0.0762 µM)

Compound: CSCC/N=C(\N)Nc1nc(-c2cccc(CNC(C)=O)n2)cs1
- MIC (Helicobacter pylori [12]): 1.1 µg/mL (≈ 3.02 µM)

Compound: COc1ccccc1CC/N=C(\N)Nc1nc(-c2ncc(CNC(C)=O)o2)cs1
- MIC (Helicobacter pylori [13]): 1.1 µg/mL (≈ 2.65 µM)
- Inhibition (Cavia porcellus [2]): 37%
- inhibition in vivo at 1 mg/kg (Rattus norvegicus [3]): 50%

Compound: COc1ccc(CC/N=C(\N)Nc2nc(-c3cccc(CNC(C)=O)n3)cs2)cc1
- Inhibition (Cavia porcellus [2]): 24%
- inhibition in vivo at 1 mg/kg (Rattus norvegicus [3]): 18%
- MIC (Helicobacter pylori [14]): 0.42 µg/mL (≈ 0.989 µM)

Compound: COc1ccccc1CC/N=C(\N)Nc1nc(-c2ccc(CNC(C)=O)s2)cs1
- Inhibition (Cavia porcellus [15]): <10%
- MIC (Helicobacter pylori [16]): 0.0065 µg/mL (≈ 0.0151 µM)

Compound: CCCC/N=C(\N)Nc1nc(-c2ccnc(CNC(C)=O)n2)cs1
- MIC (Helicobacter pylori [17]): 4.1 µg/mL (≈ 11.8 µM)
- Inhibition (Cavia porcellus [2]): <10%

Compound: CCCC/N=C(\N)Nc1nc(-c2ccc(CNC(C)=O)s2)cs1
- Inhibition (Cavia porcellus [15]): <10%
- MIC (Helicobacter pylori [20]): 0.32 µg/mL (≈ 0.91 µM)

Compound: CCCC/N=C(\N)Nc1nc(-c2csc(CNC(C)=O)n2)cs1
- MIC (Helicobacter pylori [23]): 0.52 µg/mL (≈ 1.48 µM)
- Inhibition (Cavia porcellus [2]): 85%
- inhibition in vivo at 1 mg/kg (Rattus norvegicus [3]): 50%

Compound: COc1ccccc1CC/N=C(\N)Nc1nc(-c2csc(CNC(C)=O)n2)cs1
- Inhibition (Cavia porcellus [2]): 30%
- inhibition in vivo at 1 mg/kg (Rattus norvegicus [3]): 23%
- MIC (Helicobacter pylori [24]): 0.043 µg/mL (≈ 0.0999 µM)

Compound: CC(=O)NCc1cccc(-c2csc(N/C(N)=N/CCN(C)C)n2)n1
- MIC (Helicobacter pylori [10]): > 100 µg/mL

Compound: CC/N=C(\N)Nc1nc(-c2cccc(CNC(C)=O)n2)cs1
- MIC (Helicobacter pylori [26]): 4.7 µg/mL (≈ 14.8 µM)

Compound: COCC/N=C(\N)Nc1nc(-c2cccc(CNC(C)=O)n2)cs1
- MIC (Helicobacter pylori [18]): 6.7 µg/mL (≈ 19.2 µM)

Compound: CCCC/N=C(\N)Nc1nc(-c2cccc(CNC(C)=O)n2)cs1
- MIC (Helicobacter pylori [23]): 0.59 µg/mL (≈ 1.7 µM)
- Inhibition (Cavia porcellus [2]): 100%
- inhibition in vivo at 1 mg/kg (Rattus norvegicus [3]): 76%

Compound: BISMUTH SUBCITRATE
- MIC (Helicobacter pylori [10]): 18 µg/mL

More lines, main results first:

- MIC (Helicobacter pylori [1]): 10.2 µg/mL (≈ 24.7 µM)
Compound: COc1ccccc1CC/N=C(\N)Nc1nc(-c2c[nH]c(CNC(C)=O)n2)cs1

- MIC (Helicobacter pylori [4]): 1.92 µg/mL (≈ 5.83 µM)
Compound: CCCC/N=C(\N)Nc1nc(-c2cccc(CNC(C)=O)c2)co1
- Inhibition (Cavia porcellus [2]): 93%
- inhibition in vivo at 1 mg/kg (Rattus norvegicus [3]): 60%

- MIC (Helicobacter pylori [6]): 19.3 µg/mL (≈ 60.4 µM)
Compound: CCCC/N=C(\N)Nc1nc(-c2ccc(CNC(C)=O)o2)co1
- Inhibition (Cavia porcellus [2]): 82%
- inhibition in vivo at 1 mg/kg (Rattus norvegicus [3]): 51%

- MIC (Helicobacter pylori [6]): 11.5 µg/mL (≈ 30.6 µM)
Compound: CC(=O)NCC/N=C(\N)Nc1nc(-c2cccc(CNC(C)=O)n2)cs1

- MIC (Helicobacter pylori [9]): 5.1 µg/mL (≈ 16.8 µM)
Compound: C/N=C(\N)Nc1nc(-c2cccc(CNC(C)=O)n2)cs1

- MIC (Helicobacter pylori [11]): 0.021 µg/mL (≈ 0.0575 µM)
Compound: CC1(C)S[C@@H]2[C@H](NC(=O)[C@H](N)c3ccc(O)cc3)C(=O)N2[C@H]1C(=O)O [AMOXICILLIN]

- MIC (Helicobacter pylori [6]): 13.4 µg/mL (≈ 36 µM)
Compound: CC(=O)NCc1cccc(-c2csc(NC(=N)NCC(F)(F)F)n2)n1

- MIC (Helicobacter pylori [8]): 0.1 µg/mL (≈ 0.253 µM)
Compound: CC(=O)NCc1cccc(-c2csc(NC(=N)NCCc3ccccc3)n2)n1
- Inhibition (Cavia porcellus [2]): 71%
- Inhibition (Rattus norvegicus [3]): 50%

- MIC (Helicobacter pylori [18]): 10.9 µg/mL (≈ 32.3 µM)
Compound: CCCC/N=C(\N)Nc1nc(-c2nc(CNC(C)=O)no2)cs1
- Inhibition (Cavia porcellus [2]): <10%

- MIC (Helicobacter pylori [17]): 4.4 µg/mL (≈ 10.6 µM)
Compound: COc1ccccc1CC/N=C(\N)Nc1nc(-c2cc(CNC(C)=O)on2)cs1
- Inhibition (Cavia porcellus [2]): <10%

- MIC (Helicobacter pylori [19]): 0.14 µg/mL (≈ 0.33 µM)
Compound: COc1cccc(CC/N=C(\N)Nc2nc(-c3cccc(CNC(C)=O)n3)cs2)c1
- Inhibition (Cavia porcellus [2]): 83%
- inhibition in vivo at 1 mg/kg (Rattus norvegicus [3]): 68%

- MIC (Helicobacter pylori [10]): > 1600 µg/mL
Compound: CNC(=C[N+](=O)[O-])NCCSCc1ccc(CN(C)C)o1 [RANITIDINE]
- Inhibition (Cavia porcellus [21]): 44%
- Inhibition (Rattus norvegicus [22]): 72%

- MIC (Helicobacter pylori [25]): 3.9 µg/mL (≈ 11.8 µM)
Compound: CCCC/N=C(\N)Nc1nc(-c2cccc(CNC(C)=O)n2)co1
- Inhibition (Cavia porcellus [2]): 81%
- inhibition in vivo at 1 mg/kg (Rattus norvegicus [3]): 92%

- MIC (Helicobacter pylori [27]): 2.9 µg/mL (≈ 8.72 µM)
Compound: CCC/N=C(\N)Nc1nc(-c2cccc(CNC(C)=O)n2)cs1

- MIC (Helicobacter pylori [28]): 0.3 µg/mL (≈ 0.736 µM)
Compound: COc1ccccc1CC/N=C(\N)Nc1nc(-c2cccc(CNC(C)=O)c2)co1
- Inhibition (Cavia porcellus [2]): 65%
- inhibition in vivo at 1 mg/kg (Rattus norvegicus [3]): 40%

- MIC (Helicobacter pylori [29]): 0.037 µg/mL (≈ 0.0872 µM)
Compound: COc1ccccc1CC/N=C(\N)Nc1nc(-c2cccc(CNC(C)=O)n2)cs1
- Inhibition (Cavia porcellus [2]): 78%
- inhibition in vivo at 1 mg/kg (Rattus norvegicus [3]): 65%

Source: ChEMBL document CHEMBL1135391, “Anti-Helicobacter pylori agents. 5. 2-(Substituted guanidino)-4-arylthiazoles and aryloxazole analogues” (2002)
